High-throughput results as filed in PubChem.
A selection: hits, their analogues and other compounds. The true share with any hit is near 2.9%.
TRPC6 inhibitor: blocks the mouse TRPC6 cation channel; B-score at 10 µM; Q61143; 1.1% of 310,000 active; AID 2553; HEK293-TRPC6, membrane potential dye, ACh-evoked depolarization; active compounds read low;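 active = B-score under library mean minus 3 SD, initial fluorescence not abnormally high, positive integrated signal ratio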;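 note: B-score derived from integrated fluorescence ratio over the kinetic read; more negative B-score means stronger inhibition of depolarization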
TRPC6 activator: activators of mouse TRPC6 channel. AID 2550. B-score at 10 µM. Q61143. HEK293-TRPC6 membrane potential dye fluorescence; active compounds read high. 0.13% of 310,000 active;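 active = B-score of the integrated fluorescence ratio above library mean plus 3 SD, and starting fluorescence ratio within library mean plus 5 SD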;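 note: higher score means more depolarization so channel activation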
TRPC4 potent: allosteric potentiators of mouse TRPC4 channel; Q9QUQ5; AID 2227; HEK293 TRPC4beta/mu-opioid, DAMGO EC20, Fluo-4 Ca2+ flux; active compounds read high; 0.42% of 310,000 active; B-score at 10 µM;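 active = B-score of calcium response area above 5 SD of library B-scores, with initial fluorescence ratio within 5 SD of library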
TRPC4 agonist: TRPC4 (mouse) channel activation. HEK293 TRPC4beta/mu-opioid, Fluo4 calcium fluorescence; active compounds read high. B-score at 10 µM. AID 2237. Q9QUQ5. 0.49% of 310,000 active;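 active = B-score above 5 SD of library B-scores, and initial fluorescence ratio not above library mean plus 5 SD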;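 note: positive B-score marks a calcium rise read as TRPC4 activation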
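Assay system: HEK293 stable line with TRPC4beta plus mu-opioid receptor; schedule: 45 min room-temperature Fluo4 loading, 110 s read; technique: kinetic Fluo4 calcium fluorescence; evaluation: integrated baseline-normalised fluorescence ratio, converted to per-well B score; controls: buffer (low) and maximal DAMGO (high)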
TRPC4 inh: TRPC4 (mouse) channel inhibition. HEK293 TRPC4beta/mu-opioid, DAMGO-evoked Fluo4 calcium flux; active compounds read low. AID 2247. 0.39% of 300,000 active. B-score at 10 µM. Q9QUQ5;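 active = B-score over 3 SD under the library average, no early fluorescence shift, positive overall ratio signal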
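Material: HEK293 cells with stable TRPC4beta plus mu-opioid receptor expression; probe or stimulus: DAMGO in two steps, submaximal then maximal; technique: Fluo4 calcium fluorescence by kinetic imaging, 5 s 1 Hz baseline; measure: integrated fluorescence ratio relative to baseline, converted to per-well B score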
Kir21 inh: inhibitors of mouse Kir2.1 inward-rectifier potassium channel; P35561; HEK293-Kir2.1, FluxOR thallium flux fluorescence; active compounds read low; B-score at 10 µM; 0.85% of 310,000 active; AID 1672;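 active = fluorescence ratio B-score at or below minus 3 SD of library scores, with starting-brightness B-score within 2 SD, cut at about -4.2 in these data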;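 note: channel flux triggered by added potassium and thallium sulfate stimulus; B-score of peak minus minimum fluorescence over baseline after thallium stimulus; more negative B-score means stronger Kir2.1 block with less thallium influx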
Target sequence (P35561 whole entry, looked up): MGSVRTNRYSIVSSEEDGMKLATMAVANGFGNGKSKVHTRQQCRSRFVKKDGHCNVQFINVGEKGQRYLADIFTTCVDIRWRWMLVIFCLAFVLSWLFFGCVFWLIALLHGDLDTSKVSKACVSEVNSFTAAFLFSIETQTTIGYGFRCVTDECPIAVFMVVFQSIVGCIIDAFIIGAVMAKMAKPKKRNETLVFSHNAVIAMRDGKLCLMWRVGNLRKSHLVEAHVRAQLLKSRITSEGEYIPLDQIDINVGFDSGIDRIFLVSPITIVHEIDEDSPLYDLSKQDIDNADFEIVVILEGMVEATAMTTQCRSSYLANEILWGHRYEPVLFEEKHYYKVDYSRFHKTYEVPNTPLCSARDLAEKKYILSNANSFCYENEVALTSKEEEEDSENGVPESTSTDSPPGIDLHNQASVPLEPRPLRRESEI
TRPC4 sel inh 2: mouse TRPC4 off-target activity of TRPC6 inhibitors, second screen. shares compounds with TRPC6 inhibitor. HEK293 TRPC4/MOR, membrane potential dye fluorescence; channel activated by saturating DAMGO dose. inhibition, % at 10 µM. 42% of 920 active;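 active = compounds whose fluorescence signal differed from control wells by over 3 SD, either direction, in both duplicate plates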
TRPC4 spec: mouse TRPC4 off-target activity of TRPC6 inhibitors; HEK293 TRPC4/mu-opioid, membrane potential fluorescence; AID 2777; shares compounds with TRPC6 inhibitor; 61% of 920 active; activity change, negative = inhibition, % at 10 µM;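 active = rise or fall in signal beyond 3 SD of buffer-only wells in both replicate plates, either sign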;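 note: integrated kinetic ratio of fluorescence range over baseline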
HEK293 MPD ctr 2-1: second check of TRPC6 inhibitor effects in parental HEK293 cells; parental HEK293 membrane potential dye fluorescence; maximal acetylcholine challenge after compound addition; 31% of 920 active; AID 2779; shares compounds with TRPC6 inhibitor; signal change vs control, % at 10 µM;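 active = membrane potential signal moving either way by over 3 SD of the maximum-effect control, in both duplicate plates, meaning non-specific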
HEK293 MPD ctr-1: counter-screen for TRPC6 inhibitors: effect in parental HEK293 cells; 60% of 920 active; shares compounds with TRPC6 inhibitor; parental HEK293 membrane potential dye fluorescence; AID 2780; membrane potential signal change, % at 10 µM;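 active = membrane potential signal shifting up or down by more than 3 SD of buffer-only wells, on both duplicate plates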
HEK293 MPD ctr-2: counter-screen for TRPC6 modulators: effect in parental HEK293 cells | shares compounds with TRPC6 inhibitor | membrane potential dye fluorescence | membrane potential signal change, % at 10 µM | 51% of 2,400 active | AID 488924;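 active = membrane potential signal moves up or down beyond 5 SD from buffer-only wells, on both duplicate plates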
HEK293 MPD ctr 2-2: second check of TRPC6 modulator effects in parental HEK293 cells; membrane potential dye fluorescence; after compound, maximal acetylcholine stimulation; shares compounds with TRPC6 inhibitor; inhibition, % at 10 µM; 14% of 2,400 active;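 active = membrane potential signal drops by more than 5 SD from the mean control signal, in both duplicate plates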
TRPC4/MOR mod: selectivity of TRPC6 modulators against mouse TRPC4. 69% of 2,400 active. AID 488927. shares compounds with TRPC6 inhibitor. percent change from control (negative = decrease, positive = increase), % at 10 µM. HEK293 TRPC4/mu-opioid, membrane potential fluorescence;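 active = membrane potential signal moved up or down beyond 5 SD of buffer control wells, in both duplicate plates, actives on both sides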
TRPC4/MOR inh 2: second check of whether TRPC6 modulators also affect mouse TRPC4; HEK293 TRPC4/mu-opioid, membrane potential dye fluorescence; stimulated with maximal-effect DAMGO; inhibition, % at 10 µM; AID 488928; 55% of 2,400 active; shares compounds with TRPC6 inhibitor;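 active = drop in membrane potential signal beyond 5 SD of the control wells in both duplicate plates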;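 note: TRPC4 counter screen for TRPC6 hits run under conditions tuned for TRPC6 not TRPC4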
TRPC6 inh conf: mouse TRPC6 inhibitor confirmation | shares compounds with TRPC6 inhibitor | 43% of 3,300 active | HEK293-TRPC6, membrane potential dye, ACh-evoked depolarization | inhibition, % at 10 µM;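 active = fluorescence ratio falls more than 5 SD below the full-stimulation control mean, in both duplicate runs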;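 note: integrated fluorescence ratio of peak minus minimum over baseline after agonist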
TRPC6 act confirm: mouse TRPC6 activator confirmation | shares compounds with TRPC6 inhibitor | activation, % at 10 µM | 11% of 2,800 active | HEK293-TRPC6 membrane potential dye fluorescence, FDSS | AID 488961;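 active = ratio signal rise beyond 5 SD above unstimulated control wells' mean, seen in both duplicate runs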
Numbers stand for hits; i = inactive; nt = no result shown.

SMILES | TRPC6 inhibitor | TRPC6 activator | TRPC4 potent | TRPC4 agonist | TRPC4 inh | Kir21 inh | TRPC4 sel inh 2 | TRPC4 spec | HEK293 MPD ctr 2-1 | HEK293 MPD ctr-1 | TRPC6 inh conf | TRPC6 act confirm | others
Oc1ccc(N=Nc2ccc(Br)cc2)c(O)c1 | -5.3 | i | i | i | i | i | nt | nt | nt | nt | i | i | HEK293 MPD ctr-2=i;HEK293 MPD ctr 2-2=i;TRPC4/MOR mod=i;TRPC4/MOR inh 2=i
N=c1c(C(=O)NCCN2CCOCC2)cc2c(=O)n3ccccc3nc2n1CCCN1CCOCC1 | -7.6 | i | i | i | i | i | 70% | 3.7% | -288% | 5.5% | 77% | i
Nc1nnn(CC(=O)N/N=C/c2cn[nH]c2-c2ccccc2)n1 | i | i | i | i | i | i | nt | nt | nt | nt | nt | nt
COc1ccccc1CNC(=O)CC(C)C | i | i | i | i | i | i | nt | nt | nt | nt | nt | nt
CCCCNC(=O)N1CCc2[nH]c3ccccc3c2C1 | -6.1 | i | i | i | i | i | nt | nt | nt | nt | 72% | nt | HEK293 MPD ctr-2=i;HEK293 MPD ctr 2-2=i;TRPC4/MOR mod=i;TRPC4/MOR inh 2=i
O=C(CN1C(=O)c2ccc(Br)cc2C1=O)NCC1CCCO1 (stereo unspecified) | -8.9 | i | i | i | i | i | nt | nt | nt | nt | 82% | nt | HEK293 MPD ctr-2=i;HEK293 MPD ctr 2-2=i;TRPC4/MOR mod=i;TRPC4/MOR inh 2=i
COC(=O)/C=C1\SC(=NC(=O)c2ccc(C)cc2)NC1=O | i | i | i | i | i | i | nt | nt | nt | nt | nt | nt
O=C(NCC(c1ccco1)N1CCCC1)c1ccc(Cl)cc1 (stereo unspecified) | i | i | i | i | i | i | nt | nt | nt | nt | nt | nt
N#Cc1sc(NCc2ccccn2)nc1Cl | i | i | i | i | i | i | nt | nt | nt | nt | nt | nt
Cc1ccc(S(=O)(=O)N2CCN(C(=O)c3cccc(-n4cccc4)c3)CC2)cc1 | -13 | 14 | i | i | i | i | nt | nt | nt | nt | i | i | HEK293 MPD ctr-2=i;HEK293 MPD ctr 2-2=i;TRPC4/MOR mod=i;TRPC4/MOR inh 2=i
Cn1c(=O)c2c(nc(N3CCCCCC3)n2Cc2cccc3ccccc23)n(C)c1=O | -8.83 | i | 13 | i | i | i | i | i | i | i | i | i
OCCNCC(O)Cn1c2ccccc2c2ccccc21 (stereo unspecified) | i | i | i | i | i | i | nt | nt | nt | nt | nt | nt
Cc1cc(/C=C2\NC(=S)N(C)C2=O)ccc1N1CCCC1 | i | 34 | i | 49 | i | i | nt | nt | nt | nt | i | 33% | HEK293 MPD ctr-2=i;HEK293 MPD ctr 2-2=i;TRPC4/MOR mod=132%;TRPC4/MOR inh 2=i
